# M1 antag = antagonists of rat M1 muscarinic receptor. CHO-M1 cells, Fluo-4 calcium, ACh EC80 antagonist mode; stronger effect = lower value. B-score at 10 µM. AID 628. hit rate 3.4% among 64,000. P08482;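 active means calcium fluorescence response, raw or row-and-column corrected B-score, differing from the plate sample mean either way at a set confidence level, mostly lower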
# MT1-MMP txn act = MT1-MMP promoter transcription activation. activation factor at 10 µM. hit rate 0.16% among 86,000. HT1080 MT1-MMP promoter luciferase reporter, luminescence, overnight; stronger effect = higher value;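 active means activation factor of at least 2 for MT1-MMP transcription at 10 µM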
# RORA act = activators of human nuclear receptor RORA | P35398 | CHO-K1 Gal4-RORA LBD luciferase reporter, luminescence; percent increase over mock-subtracted basal signal | activation, % at 10 µM | hit rate 1.5% among 65,000;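 active means activation above the mean of all tested compounds plus 3 SD, cut at about 49% in these data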;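 further: 0% = DMSO-treated RORA cells and 100% = added signal equal to DMSO minus mock-transfected cells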
# Target sequence (P35398 whole entry, looked up, the tested form may be a part): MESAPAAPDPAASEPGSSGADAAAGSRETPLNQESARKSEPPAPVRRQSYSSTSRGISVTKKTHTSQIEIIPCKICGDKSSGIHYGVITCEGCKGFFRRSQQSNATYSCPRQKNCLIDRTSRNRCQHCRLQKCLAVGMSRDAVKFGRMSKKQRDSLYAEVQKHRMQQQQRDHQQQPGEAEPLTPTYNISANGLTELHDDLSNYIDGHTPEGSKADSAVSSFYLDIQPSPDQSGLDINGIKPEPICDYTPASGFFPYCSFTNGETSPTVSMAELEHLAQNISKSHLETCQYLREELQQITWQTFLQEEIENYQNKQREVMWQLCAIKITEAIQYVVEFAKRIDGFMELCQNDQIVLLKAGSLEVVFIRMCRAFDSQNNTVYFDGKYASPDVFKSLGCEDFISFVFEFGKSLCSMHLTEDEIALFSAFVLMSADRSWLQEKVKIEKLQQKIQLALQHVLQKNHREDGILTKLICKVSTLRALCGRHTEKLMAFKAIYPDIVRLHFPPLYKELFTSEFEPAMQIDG
# M1 agonist = agonists of M1 muscarinic receptor. CHO-M1 cells, Fluo-4 calcium fluorescence, agonist mode; stronger effect = higher value. B-score at 10 µM. hit rate 3% among 64,000;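 active means fluorescence rise, raw or as B-score row- and column-corrected plate score, outside the 99.7% band of its plate's samples, either direction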
# SF-1 act = activators of human nuclear receptor SF-1; CHO-K1 Gal4-SF-1 LBD luciferase reporter; % increase over DMSO SF-1-specific signal; activation, % at 10 µM; hit rate 1.9% among 65,000; AID 522;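 active means activation above the mean activation of all tested compounds plus 3 SD, cut at about 50% in these data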
#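 Assay system: CHO-K1 cells co-transfected with Gal4 DBD–human SF-1 LBD, 5xGal4 luciferase reporter / Input: 4,000 cells per well / Incubation: 20 h compound exposure at 37 °C after 1 h cell settling / Detection: SteadyLite luciferase luminescence / Control set: DMSO negative control and −SF1 background wells / Replication: one test per compound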
# * hit, by the source's call; . = not tested or not shown. In the library only some 6.3% were active in any assay of this set; here they are far more common.
SMILES,M1 antag,MT1-MMP txn act,RORA act,M1 agonist,SF-1 act
CCOC(=O)c1c(NCC2CCCO2)c2ccccc2[nH]c1=O (configuration not stated),.,1.1,.,.,.
CCN(CC)c1ccc2cc(-c3nc4ccccc4[nH]3)c(=O)oc2c1,-21*,.,-32,419*,-45
Cc1cc(C(F)F)n2nc(C(=O)Nc3sc4c(c3C#N)CCC(C)C4)nc2n1 (configuration not stated),.,1.1,.,.,.
COc1cccc(NC(=O)CCN2CCN(C)CC2)c1,.,1.2,-17,.,16
COc1ccccc1N1CCN(CCOc2c(OC)cccc2OC)CC1,2.5*,0.9,-26,1.4,-20
COc1cccc(NC(=O)CCS(=O)(=O)c2cccs2)c1,0.35,1.4,25,-0.62,14
COc1cc(C)c(C(C)C)cc1S(=O)(=O)n1cnc(C)c1,0.068,0.3,80*,0.76,15
Cc1ccc(-n2ncc(C(=O)N3CCc4ccccc4C3)c2NC(=O)c2ccco2)cc1C,0.27,1.1,-2,-0.59,-14
COc1ccc(-n2c(=O)cc(N3CC(C)OC(C)C3)[nH]c2=O)cc1 (configuration not stated),0.097,1.1,-9,-1.5,-16
O=C(Nc1cccc(Cl)c1)Nc1cccc(Cl)c1,.,1.1,.,.,.
CN1C(=O)c2ccc(N3CCCC3)cc2C1=O,-1.2,1.2,2,13*,12
COc1ccccc1-c1nc(-c2ccc(C)nc2OC)no1,-0.11,1.2,39,0.26,74*
COc1ccccc1NC(=O)CN1CCC(n2nnc3cc(F)ccc32)CC1,0.0082,1.2,0,-0.95,6
O=C(NCc1ccccc1)NC1CCCCC1,0.49,1.3,38,-1.4,28
COc1ccc(-c2nnc(SCC(=O)N3CCOCC3)o2)cc1,0.35,1.3,73*,0.09,38
COc1ccccc1N(CC(=O)NCC1CCCO1)C(=O)CCC(=O)Nc1nccs1 (configuration not stated),.,1.1,.,.,.
O=C(Nc1ccc2c(c1)OCO2)c1cccc(F)c1,0.18,1.5,52*,0.38,21
CC(C)(C)C1CCc2[nH]c3ccccc3c(=O)c2C1 (configuration not stated),0.1,1.2,98*,1.1,56*
CCCCN1CCc2c1nc1ccc(Br)cc1c2N,.,1.1,.,.,.
CC(C)(C)n1ncc2c(=O)n(CC(=O)c3ccccc3)cnc21,-0.84,1.6,55*,0.064,93*
Cc1cc(C(=O)Nc2sc3c(c2C#N)CCC(C)C3)cs1 (configuration not stated),0.067,1.2,91*,-0.67,33
CSc1nc2n(n1)C(c1cc(Br)ccc1F)C(C(=O)N(C)C)=C(C)N2 (configuration not stated),1.6*,0.9,-16,0.13,-5
O=C(c1ccccc1)N1CCCOC1c1ccccc1 (configuration not stated),0.32,1.1,-18,0.17,-2
CCn1c(=O)c2cc(C(=O)N3CCN(C(=O)c4ccco4)CC3)sc2c2ccccc21,-1.4,1.1,13,5.2*,-4
Cc1c(S(=O)(=O)N2CCN(c3cccc(C(F)(F)F)c3)CC2)c(=O)n(C)c(=O)n1C,-0.035,1.1,-8,-0.4,-12
SMILES,M1 antag,MT1-MMP txn act,RORA act,M1 agonist,SF-1 act
c1ccc(Nc2ncnc3c2oc2ccccc23)cc1,-0.53,1.7,27,0.43,65*
Cc1cc(NC(=O)CS(=O)(=O)c2cn(Cc3ccccc3Cl)c3ccccc23)no1,3.7*,1,2,0.081,11
CCOC(=O)c1cnc2cc3c(cn2c1=O)CCCC3,0.69,1.3,27,-0.17,86*
CCCCC1CCC(c2nc(-c3ccccn3)no2)CC1 (configuration not stated),-0.024,0.9,5,-1.3,52*
CN(C)c1ccc(NC(=O)CCCc2ccccc2)cc1,0.46,0.8,50*,-0.17,40
COCCCNS(=O)(=O)c1ccc2c(c1)CCN2C(C)=O,-0.36,1.3,-1,-0.85,14
C=CCOC(=O)CN1C(=O)c2ccccc2C1=O,-0.35,1.1,-8,0.56,-2
c1csc(-c2nc3ccccc3[nH]2)c1,-0.036,1.8,43,0,94*
CC1CCN(CCCNC(=O)c2n[nH]c(=O)c3ccccc23)CC1,0.031,1.2,-7,-0.16,4
CCNc1nc(NCC)nc(C(=O)NN)n1,.,1.2,.,.,.
COc1ccc(NC(=O)CC2C(=O)N(c3cccc(C)c3)C(=O)N2C2CCCCC2)cc1 (configuration not stated),.,1.1,.,.,.
Nc1ncnc2c1ncn2[C@@H]1O[C@H](CO)[C@@H](O)[C@H]1O,-0.35,1.1,1,13*,0
CC(=O)N(C)c1ccc(NC(=O)c2ccco2)cc1,0.28,1.3,33,-0.6,50*
COc1cccc(NC(=O)N(Cc2cc3cc(C)cc(C)c3[nH]c2=O)CC2COCCO2)c1 (configuration not stated),-0.73,1.1,1,0.75,-12
O=c1c2[nH]c3ccccc3c2ncn1C1CCCCC1,0.32,1.2,61*,-0.68,20
CC(C)c1nc(N2CCOCC2)c(C#N)c2c1CCC2,-0.0022,1.2,-17,-0.44,2
CCSc1nnc(-c2cccc(S(=O)(=O)N(CC)CC)c2)n1Cc1ccccc1,-1.6,1.2,9,10*,14
CC1=CC(=C2N=C(c3ccccc3)OC2=O)C=C(C)O1,0.29,1.1,20,0.87,14
N#CC1=C(N)N2C(=C(C#N)C1c1ccccc1)Sc1ccccc12 (configuration not stated),0.56,1.4,-18,26,-2
CCOc1cc(NC(=O)c2ccco2)c(OCC)cc1NC(=O)c1cc(OC)c(OC)c(OC)c1,-1.2,0.9,-6,2.9,-8
Cc1cc(N)n2ncc(-c3cccc(Br)c3)c2n1,0.92,1.7,44,-0.014,59*
NC(=O)CSc1nnc(C2CC2)n1Cc1ccccc1,0.4,1.2,-7,-0.051,13
O=C(Nc1ccc(-c2nc3ccccc3[nH]2)cc1)c1ccco1,-1.4,1,34,1.6,78*
CCC(Cc1ccccc1)NC(=O)C1CCN(S(=O)(=O)c2c(C)noc2C)CC1 (configuration not stated),.,1.1,.,.,.
Cc1cccc(OCC(=O)Nc2ccc(N3CCN(S(C)(=O)=O)CC3)cc2)c1,-0.67,1.2,-9,-0.57,-24
CCCCC(=O)Nc1cccc(-c2nnc(-c3ccccc3)o2)c1,-1.1,1.2,68*,2.7*,33
CCOC(=O)C1CCN(c2ncnc3c2oc2ccccc23)CC1,0.096,1,5,2.7,-11
COc1ccc(S(=O)(=O)N2Cc3ccccc3CC2C(=O)Nc2nccs2)cc1OC (configuration not stated),-0.14,.,18,1.2,71*
Cc1nc(N2CCOCC2)c2cc(-c3ccccc3)sc2n1,-0.86,1.3,1,1.4,5
Cc1c(-n2c(CN3C(=O)c4ccccc4C3=O)nc3ccccc3c2=O)c(=O)n(-c2ccccc2)n1C,1.5*,1,-5,-1.5,-14

# From PubChem
